Measured values as given in article PMC4080709 (Science translational medicine, 2014).

What was measured:
CDV-5804PeH = assay: oral efficacy in ferrets infected intranasally with lethal CDV-5804PeH; type: in vivo, ferret
How it was run: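 Male and female adult European ferrets without CDV immunity, infected intranasally with 1×10⁵ TCID₅₀ CDV-5804PeH per animal (~10 LD₅₀). Dosing by gastric gavage at 50 mg/kg b.i.d. in PEG200/0.5% methylcellulose (10/90). Post-exposure arm starts 3 days post-infection and runs 14 days; controls receive vehicle. Daily clinical observation. Blood and weights taken days 0, 3, 7, 10, 14, then weekly. Survival analysed by log-rank (Mantel-Cox) test.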

[1] = rat model; cited from earlier work
[2] = system: established human and animal cell lines and primary human PBMCs; assay: CytoTox96 non-radioactive cytotoxicity assay; type: cell-based
How it was run: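 CytoTox96 non-radioactive cytotoxicity assay; highest concentration tested 75 µM. Signal normalised to vehicle controls as %-toxicity = 100-((specific_490nm)/([…])*100). CC₅₀ derived from the mean of four replicates. Compound dissolved in DMSO. Cell lines kept at 37°C, 5% CO₂ in DMEM with 7.5% FBS.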

MeV polymerase complex = MeV polymerase complex (Measles virus, UniProt P12576); assay: minigenome luciferase replicon reporter assay, MeV; type: cell-based; settings: 10 µM highest
CDV polymerase complex = CDV polymerase complex (Canine distemper virus, UniProt P24658); assay: minigenome luciferase replicon reporter assay, CDV; type: cell-based; settings: 10 µM highest
RSV polymerase complex = RSV polymerase complex (Human respiratory syncytial virus A, UniProt P28887); assay: minigenome luciferase replicon reporter assay, RSV; type: cell-based; settings: 10 µM highest
[3] = single-dose oral PK study in ferrets; type: in vivo; settings: ferret, single-dose p.o. 50 mg/kg
How it was run: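 Ferrets given a single oral dose of 50 mg/kg in PEG-200/0.5% methylcellulose (10/90) at time zero, with blood sampled at set time points afterwards. Plasma prepared from heparinised blood. Drug quantified by internal-standard, reversed-phase isocratic HPLC with positive-ion electrospray LC/MS/MS. PK parameters estimated by modelling software.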

[4] = system: CDV-5804PeH and Snyder Hill isolate; assay: in vitro efficacy testing against pathogenic CDV strains; type: cell-based, canine distemper virus; settings: recombinant CDV-5804PeH and neuroadapted Snyder Hill isolate
How it was run: (§1)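 Virus yield reduction: cell-associated progeny titred by TCID₅₀. MeV is handled on Vero-hSLAM cells and CDV on Vero-cSLAM cells. Compound in DMSO. EC₅₀ from four-parameter variable-slope non-linear regression, with 95% asymmetric confidence intervals, from at least three independent experiments per virus. SI = CC₅₀/EC₅₀. MeV panel covers seven endemic genotypes; CDV strains are recombinant 5804PeH and Snyder Hill.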

[5] = system: CDV-5804PeH recombinants harboring L resistance mutations; assay: dose-response inhibition of resistant CDV-5804PeH recombinants; type: cell-based, canine distemper virus
How it was run: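 Candidate L resistance mutations introduced singly into the CDV-5804PeH background by site-directed mutagenesis. Recombinants recovered, and mutations confirmed by RT-PCR and cDNA sequencing. Dose-response inhibition measured as cell-associated viral titres (TCID₅₀ on Vero-cSLAM cells), as mean ± SD of at least three independent experiments. Four-parameter variable-slope regression.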

MeV isolates = assay: in vitro efficacy testing against a panel of MeV isolates; type: cell-based, measles virus
How it was run: as §1

serum protein binding = type: in vitro ADME
[6] = shelf-stability at ambient temperature; type: physicochemical
[7] = cited from earlier work

Sequence of CDV polymerase complex (P06940 whole entry): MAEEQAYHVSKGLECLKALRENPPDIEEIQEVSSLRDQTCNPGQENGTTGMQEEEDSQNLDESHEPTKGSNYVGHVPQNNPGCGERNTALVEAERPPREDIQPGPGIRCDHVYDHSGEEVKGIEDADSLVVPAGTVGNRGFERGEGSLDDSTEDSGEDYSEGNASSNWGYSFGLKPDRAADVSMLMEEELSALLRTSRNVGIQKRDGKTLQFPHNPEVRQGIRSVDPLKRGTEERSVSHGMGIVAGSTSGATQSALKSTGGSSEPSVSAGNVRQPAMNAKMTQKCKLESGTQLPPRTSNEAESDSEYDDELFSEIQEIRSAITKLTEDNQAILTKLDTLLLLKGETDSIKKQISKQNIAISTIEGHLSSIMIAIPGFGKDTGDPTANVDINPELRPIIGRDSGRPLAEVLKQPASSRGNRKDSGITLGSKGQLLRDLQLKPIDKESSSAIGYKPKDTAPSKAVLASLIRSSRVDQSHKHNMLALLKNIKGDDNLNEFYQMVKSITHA
Sequence of CDV polymerase complex (P24658 whole entry): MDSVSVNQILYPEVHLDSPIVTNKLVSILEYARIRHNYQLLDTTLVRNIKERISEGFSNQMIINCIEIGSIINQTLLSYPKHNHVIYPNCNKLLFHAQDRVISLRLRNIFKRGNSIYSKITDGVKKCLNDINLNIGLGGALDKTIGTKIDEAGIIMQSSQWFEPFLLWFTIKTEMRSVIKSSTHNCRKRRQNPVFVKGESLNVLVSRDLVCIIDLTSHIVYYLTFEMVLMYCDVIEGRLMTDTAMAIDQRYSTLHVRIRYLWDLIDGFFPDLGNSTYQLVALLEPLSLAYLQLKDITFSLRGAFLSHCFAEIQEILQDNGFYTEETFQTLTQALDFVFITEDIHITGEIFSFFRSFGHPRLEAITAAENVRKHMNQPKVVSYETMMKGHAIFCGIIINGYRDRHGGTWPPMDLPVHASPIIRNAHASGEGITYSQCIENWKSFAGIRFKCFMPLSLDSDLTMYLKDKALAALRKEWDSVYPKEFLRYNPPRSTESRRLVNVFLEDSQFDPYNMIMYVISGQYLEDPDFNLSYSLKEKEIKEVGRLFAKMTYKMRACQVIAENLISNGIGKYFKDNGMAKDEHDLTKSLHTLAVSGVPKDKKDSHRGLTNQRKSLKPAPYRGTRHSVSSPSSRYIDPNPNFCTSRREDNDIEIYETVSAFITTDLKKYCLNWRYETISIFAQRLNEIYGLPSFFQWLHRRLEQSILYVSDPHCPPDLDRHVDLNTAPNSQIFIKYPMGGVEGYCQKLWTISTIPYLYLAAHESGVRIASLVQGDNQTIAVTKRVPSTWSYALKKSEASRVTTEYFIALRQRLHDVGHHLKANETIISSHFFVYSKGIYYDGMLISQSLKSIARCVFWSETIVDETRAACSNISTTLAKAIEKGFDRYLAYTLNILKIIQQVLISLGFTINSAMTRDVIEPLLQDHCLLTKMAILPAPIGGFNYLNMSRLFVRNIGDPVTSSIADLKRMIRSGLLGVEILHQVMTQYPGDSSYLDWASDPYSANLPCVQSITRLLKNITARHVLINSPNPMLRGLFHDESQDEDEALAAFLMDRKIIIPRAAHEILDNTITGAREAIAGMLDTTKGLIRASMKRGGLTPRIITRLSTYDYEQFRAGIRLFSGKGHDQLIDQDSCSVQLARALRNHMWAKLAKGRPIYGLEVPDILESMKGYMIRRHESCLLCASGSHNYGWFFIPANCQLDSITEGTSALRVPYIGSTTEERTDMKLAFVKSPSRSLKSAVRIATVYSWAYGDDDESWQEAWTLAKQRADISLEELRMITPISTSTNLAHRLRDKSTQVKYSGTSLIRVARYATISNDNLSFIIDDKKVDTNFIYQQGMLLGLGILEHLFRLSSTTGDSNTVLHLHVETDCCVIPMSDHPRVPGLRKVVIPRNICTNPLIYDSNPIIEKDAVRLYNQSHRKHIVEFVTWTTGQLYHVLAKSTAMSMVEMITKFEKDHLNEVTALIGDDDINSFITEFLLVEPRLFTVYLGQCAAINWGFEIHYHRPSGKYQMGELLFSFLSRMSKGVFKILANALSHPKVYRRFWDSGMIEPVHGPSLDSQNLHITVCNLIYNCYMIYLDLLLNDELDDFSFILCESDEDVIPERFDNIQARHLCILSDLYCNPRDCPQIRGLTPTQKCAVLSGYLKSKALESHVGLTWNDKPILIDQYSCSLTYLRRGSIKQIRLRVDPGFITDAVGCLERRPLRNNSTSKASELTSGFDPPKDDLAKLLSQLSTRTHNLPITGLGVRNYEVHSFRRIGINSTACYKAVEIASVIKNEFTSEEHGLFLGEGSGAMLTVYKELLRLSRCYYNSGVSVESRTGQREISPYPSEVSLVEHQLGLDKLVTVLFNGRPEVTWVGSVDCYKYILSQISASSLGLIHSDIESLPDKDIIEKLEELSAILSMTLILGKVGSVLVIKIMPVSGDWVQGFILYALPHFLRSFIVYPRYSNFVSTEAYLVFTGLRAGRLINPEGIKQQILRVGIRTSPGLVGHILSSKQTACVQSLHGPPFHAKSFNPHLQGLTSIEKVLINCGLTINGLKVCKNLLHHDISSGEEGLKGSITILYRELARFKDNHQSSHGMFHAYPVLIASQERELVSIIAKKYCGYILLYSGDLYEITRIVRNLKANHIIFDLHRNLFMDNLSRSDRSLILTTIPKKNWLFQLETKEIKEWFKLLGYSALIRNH
Sequence of RSV polymerase complex (P28887 whole entry, one chain of several): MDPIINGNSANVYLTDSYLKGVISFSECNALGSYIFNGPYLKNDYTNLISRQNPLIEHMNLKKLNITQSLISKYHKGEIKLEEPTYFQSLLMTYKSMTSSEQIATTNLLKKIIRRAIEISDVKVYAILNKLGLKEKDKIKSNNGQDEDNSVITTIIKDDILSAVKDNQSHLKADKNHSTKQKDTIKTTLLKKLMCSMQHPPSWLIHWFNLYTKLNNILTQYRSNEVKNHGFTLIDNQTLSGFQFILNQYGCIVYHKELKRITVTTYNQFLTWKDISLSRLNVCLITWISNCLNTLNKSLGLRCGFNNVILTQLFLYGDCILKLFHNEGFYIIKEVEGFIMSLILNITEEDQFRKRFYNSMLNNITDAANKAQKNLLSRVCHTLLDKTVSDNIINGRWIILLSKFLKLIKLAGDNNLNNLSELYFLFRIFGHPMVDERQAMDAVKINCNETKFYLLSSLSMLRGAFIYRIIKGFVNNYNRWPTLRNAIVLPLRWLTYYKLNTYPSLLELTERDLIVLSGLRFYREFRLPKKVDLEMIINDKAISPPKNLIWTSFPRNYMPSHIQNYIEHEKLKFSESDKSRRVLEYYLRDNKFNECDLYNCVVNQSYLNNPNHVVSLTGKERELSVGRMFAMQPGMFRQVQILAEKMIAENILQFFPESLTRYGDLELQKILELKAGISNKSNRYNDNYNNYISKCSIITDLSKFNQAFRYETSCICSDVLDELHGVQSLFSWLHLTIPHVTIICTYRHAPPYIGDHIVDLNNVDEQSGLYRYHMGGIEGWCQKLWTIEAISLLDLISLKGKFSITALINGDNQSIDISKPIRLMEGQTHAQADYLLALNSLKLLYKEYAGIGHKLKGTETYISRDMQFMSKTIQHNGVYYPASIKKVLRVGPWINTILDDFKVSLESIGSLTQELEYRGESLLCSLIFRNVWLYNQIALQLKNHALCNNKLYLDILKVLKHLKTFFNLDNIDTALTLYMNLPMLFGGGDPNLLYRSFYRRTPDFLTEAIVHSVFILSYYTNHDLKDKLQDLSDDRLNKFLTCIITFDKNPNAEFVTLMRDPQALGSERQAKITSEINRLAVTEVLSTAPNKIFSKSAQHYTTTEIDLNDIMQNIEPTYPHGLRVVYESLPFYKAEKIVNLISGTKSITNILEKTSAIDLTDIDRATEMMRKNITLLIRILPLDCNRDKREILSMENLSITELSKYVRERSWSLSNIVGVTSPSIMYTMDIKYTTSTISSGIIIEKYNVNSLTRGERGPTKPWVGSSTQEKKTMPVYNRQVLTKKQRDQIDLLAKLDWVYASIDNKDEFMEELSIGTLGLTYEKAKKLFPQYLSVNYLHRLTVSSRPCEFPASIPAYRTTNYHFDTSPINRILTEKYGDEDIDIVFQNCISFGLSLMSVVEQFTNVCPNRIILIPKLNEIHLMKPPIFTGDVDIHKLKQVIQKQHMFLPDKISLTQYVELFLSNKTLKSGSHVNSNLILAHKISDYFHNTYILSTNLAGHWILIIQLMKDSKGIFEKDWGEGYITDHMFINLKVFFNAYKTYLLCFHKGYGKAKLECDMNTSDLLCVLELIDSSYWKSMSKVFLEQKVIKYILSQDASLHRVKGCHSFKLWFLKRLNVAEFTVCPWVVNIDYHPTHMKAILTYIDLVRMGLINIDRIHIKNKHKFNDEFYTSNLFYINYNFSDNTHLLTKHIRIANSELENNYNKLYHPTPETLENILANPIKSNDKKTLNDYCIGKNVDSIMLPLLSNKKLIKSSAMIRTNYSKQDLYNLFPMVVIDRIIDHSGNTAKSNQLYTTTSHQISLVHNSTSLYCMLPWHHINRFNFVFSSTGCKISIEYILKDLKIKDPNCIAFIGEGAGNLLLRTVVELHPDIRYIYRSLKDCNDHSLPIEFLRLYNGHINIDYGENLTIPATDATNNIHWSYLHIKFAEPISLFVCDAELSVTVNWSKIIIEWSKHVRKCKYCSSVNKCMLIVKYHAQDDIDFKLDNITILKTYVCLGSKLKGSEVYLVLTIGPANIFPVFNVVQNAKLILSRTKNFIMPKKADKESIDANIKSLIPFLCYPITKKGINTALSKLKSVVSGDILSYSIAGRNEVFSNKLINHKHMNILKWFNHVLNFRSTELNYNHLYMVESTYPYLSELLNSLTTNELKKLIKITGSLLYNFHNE

With `Cn1nc(C(F)(F)F)cc1C(=O)Nc1ccc(S(=O)(=O)N2CCCC[C@H]2CCN2CCOCC2)cc1` [ERDRP-0519] the “PBMC responsiveness (PHA-stimulated proliferation)” value (CDV-5804PeH; PET group) was “only transiently impaired”, the “clinical signs of disease” value (CDV-5804PeH; PET group) was “remained subclinical” and the “humoral response (neutralizing antibodies)” value (CDV-5804PeH; PET group) was “strong humoral response”. The “signs of compound-induced toxicity” value (CDV-5804PeH; PET group, 50 mg/kg p.o. b.i.d. for 14 days) was “not observed signs of compound-induced toxicity”, the “prolongation of survival of treated ferrets” value (CDV-5804PeH; pre-exposure prophylaxis) was “up to 2 fold” and the animal survival (CDV-5804PeH; prophylactic dosing, 50 mg/kg p.o. b.i.d. from 24 hours pre-infection) was “significantly prolonged animal survival”. The “interferon induction levels in PBMCs” value (CDV-5804PeH; prophylactically treated animals) was “low interferon induction levels”, the clearance of infection (CDV-5804PeH; therapeutically dosed animals, by day 28 pI) was “completely cleared the infection” and the oral availability [1] was 39%. The cytotoxicity [2] was “low cytotoxicity”, the “inhibition of RdRp (replicon reporter) activity” value (“inhibition of RdRp” below) (MeV polymerase complex) was “potently inhibited” and the “inhibition of RdRp” value (CDV polymerase complex) was “potently inhibited”. The “inhibition of RdRp” value (RSV polymerase complex) was “not blocked”, the peak plasma concentration ([3]; PEG-200/0.5% methylcellulose (10/90)) was “exceeded 1,500 ng/ml” and the peak plasma concentration ([3]; converted from ng/ml) was “approximately 3.5 µM”. For the same molecule, the “potency reduction against CDV strains relative to MeV” value [4] was “approximately 2 fold”, the “increase in EC90 concentration versus standard CDV-5804PeH” value (“increase” below) ([5]; CDV-5804PeH-LG835R) was “approximately 8 fold” and the “increase” value ([5]; CDV-5804PeH-LH589Y) was “approximately 8 fold”. The “increase” value ([5]; CDV-5804PeH-LH816L) was “approximately 8 fold”, the “increase” value ([5]; CDV-5804PeH-LN398D) was “approximately 2 fold” and the “increase” value ([5]; CDV-5804PeH-LT751I) was over 20 fold. For the same molecule, the “increase” value ([5]; CDV-5804PeH-LT776A) was over 20 fold, the “selectivity indices (SI), CC50/EC50” value (MeV isolates; against all MeV targets analyzed) was over 200 and the antiviral potency (MeV isolates; panel of MeV isolates representing clades currently endemic worldwide) was “nanomolar”. For the same molecule, the serum protein binding (serum protein binding) was under 95%, the shelf-stability [6] was “exceeded one year without loss of activity” and the bidirectional membrane permeability [7] was “high”.
